Source: PubChem
CSN deneddyl inh: blocks human CSN-mediated cullin deneddylation; actives 0.38% (n = 360,000); Purified CSN, SCF-Nedd8-OG deneddylation, fluorescence polarization; inhibition, % at 12.5 µM; AID 651999; Q92905;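 active = pattern-corrected inhibition above about 35%, with an unprinted fluorescence ratio check between 0.5 and 1.5, limit read from the data, passing the limit was not always enough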
Target sequence (Q92905 whole entry, looked up, one chain of several): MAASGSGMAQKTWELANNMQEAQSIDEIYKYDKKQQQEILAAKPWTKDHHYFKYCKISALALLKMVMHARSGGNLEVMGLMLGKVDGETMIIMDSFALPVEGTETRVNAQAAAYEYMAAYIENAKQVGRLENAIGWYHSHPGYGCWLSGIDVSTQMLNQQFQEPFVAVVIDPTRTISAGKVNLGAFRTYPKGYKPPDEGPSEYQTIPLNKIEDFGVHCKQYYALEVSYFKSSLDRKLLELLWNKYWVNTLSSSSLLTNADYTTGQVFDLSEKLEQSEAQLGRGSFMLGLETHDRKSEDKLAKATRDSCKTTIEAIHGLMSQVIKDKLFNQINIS
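Test system: Human Csn5 produced in HEK293T cells | Compound: 12.5 µM single point | Times: 90 min, room temperature | Signal: Fluorescence polarization readout | Read-out basis: % inhibition of substrate cleavage by Csn5 | Controls: no-enzyme wells high, enzyme-with-substrate wells low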
HNF4A DNA FP: change in binding of human HNF4 alpha to DNA. HNF4a-FITC DNA binding, fluorescence polarization, 1 h. activity change, % at 10 µM. actives 0.3% (n = 360,000). AID 1224865; in the data active = activity change above about 30%, passing the limit was not always enough
TPT1 inhibitor: C. albicans TPT1 enzyme inhibition; recombinant caTPT1, FP RNA substrate dephosphorylation; inhibition, % at 5 µM; actives 0.81% (n = 300,000); AID 1962;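 active = inhibition above the mean of all tested compounds plus 3 SD, set per screening campaign, cut at about 24% in these data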
NR1D1 modulator: modulates human Rev-erb alpha binding to DNA; actives 0.79% (n = 370,000); AID 1259318; activity, % at 10 µM; P20393; Rev-erbα–FITC-DNA binding, fluorescence polarization, 90 min;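 active = activity above about 14%, limit read from the data; passing the limit was not always enough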
caTPT1 confirm: TPT1 (C. albicans) inhibition, confirmation; actives 74% (n = 2,400); inhibition, % at 5 µM; recombinant caTPT1, fluorescence polarization, RNase T1 coupled; shares compounds with TPT1 inhibitor;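 active = inhibition above the primary screen limit, the mean inhibition of all tested compounds plus 3 SD, cut at about 25% in these data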
RNase T1 counter: counter-screen for TPT1 inhibitors: inhibitors of Aspergillus oryzae RNase T1 | RNase T1 cleavage, fluorescence polarization, 1536-well | actives 83% (n = 2,400) | inhibition, % at 5 µM | shares compounds with TPT1 inhibitor | AID 2153;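 active = inhibition above the solvent-only control well mean plus 3 SD, limit set per screening run, cut at about 23% in these data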;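 also: inhibitors block cleavage so intact labeled substrate keeps polarization high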
Target sequence (P00651 whole entry, looked up): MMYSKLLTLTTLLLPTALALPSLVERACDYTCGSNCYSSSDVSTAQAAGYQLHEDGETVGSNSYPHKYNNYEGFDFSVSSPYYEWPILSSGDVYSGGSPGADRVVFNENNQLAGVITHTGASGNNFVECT
Large screens that a line does not name were inactive (follow-up assays come after a bar, where shown). A selection: hits, their analogues and other compounds. The true share with any hit is near 1.7%.

C/C(=N/Nc1nc(-c2ccccc2F)nc2ccccc12)c1ccccc1O	TPT1 inhibitor 31.7 | caTPT1 confirm 35.8 | RNase T1 counter 50.7
O=C(C1=NN(c2ccccc2)C2C(=O)N(c3ccccc3)C(=O)C12)c1ccccc1 (centres undefined)	TPT1 inhibitor 28.1 | caTPT1 confirm 31.6 | RNase T1 counter 44.7
CCCCSc1nnc(-c2ccc(OC)cc2)n1C	none
COc1ccc(C(=O)/C=C/c2ccc(N(C)C)cc2)c(OC)c1	TPT1 inhibitor 100.9 | caTPT1 confirm 103.3 | RNase T1 counter 102.2
N=c1oc2ccc(Br)cc2cc1C(=O)NCc1ccc(F)cc1	none
CCc1ccc(/C(C)=N\Nc2ccc([N+](=O)[O-])cc2)cc1	TPT1 inhibitor 81 | caTPT1 confirm 56 | RNase T1 counter 71
COc1ccc2c(COC(=O)CCS(=O)(=O)c3ccccc3)cc(=O)oc2c1	none (no result: NR1D1 modulator)
CCC(=O)Oc1ccc2c(c1)CCC1C2CC[C@@]2(C)C1CC[C@@H]2OC(=O)CC (some centres undefined)	none (no result: CSN deneddyl inh, HNF4A DNA FP, TPT1 inhibitor)
CCOC(=O)C1=NN(c2ccccc2)C2C(=O)N(c3ccccc3OC)C(=O)C12 (centres undefined)	none
Clc1ccccc1N1CCN(C2=Nc3ccccc3Sc3ccccc32)CC1	none (no result: CSN deneddyl inh, HNF4A DNA FP, TPT1 inhibitor)
CCC(C)NC(=O)c1cc2c(=O)[nH]c3ccc(C)cc3c2s1 (centres undefined)	TPT1 inhibitor 29.4 | caTPT1 confirm inactive | RNase T1 counter inactive
Cc1cc(SCC(=O)NCC2CCCO2)nc2ccccc12 (centres undefined)	TPT1 inhibitor 29.9 | caTPT1 confirm 55.2 | RNase T1 counter 67.4
O=c1nc(/C=C/c2cc([N+](=O)[O-])ccc2Cl)cc(C(F)(F)F)[nH]1	none
O=C(c1cccc(N2C(=O)c3ccccc3C2=O)c1)N1CCCCCC1	none
CC(=O)Nc1ccc2cnn(C(C)=O)c2c1	none (no result: TPT1 inhibitor)
CC(c1ccccc1)N1CC[C@H]2C=CC[C@@H](C(=O)Nc3cccc(Cl)c3)[C@H]2C1=O (some centres undefined)	none (no result: CSN deneddyl inh, HNF4A DNA FP, TPT1 inhibitor)
COc1ccc(/C=C/C(=O)c2c(O)cc(C)oc2=O)c(OC)c1	TPT1 inhibitor 133.7 | caTPT1 confirm 53.5 | RNase T1 counter 74.8
COC(=O)C(=O)C/C(=N/Nc1ncnc2ccccc12)c1ccc(Cl)cc1	TPT1 inhibitor 58.5 | caTPT1 confirm inactive | RNase T1 counter inactive
C/C(=N\Nc1ccc([N+](=O)[O-])cc1)c1ccco1	TPT1 inhibitor 48 | caTPT1 confirm 56 | RNase T1 counter 69
O=c1c(/C=C(\O)c2ccccc2)nc2ccccc2n1-c1ccccc1	HNF4A DNA FP 45.7, TPT1 inhibitor 119.3 | caTPT1 confirm 86.4 | RNase T1 counter 95.3
CC(=O)OCCc1[nH]c2ccccc2c1C	none
O=C(NCCN1CCCCC1)c1cccc2c1C(=O)c1ccc(N3CCCC3)cc1S2(=O)=O	none (no result: TPT1 inhibitor)
N#C/C(=C/c1ccc(N2CCOCC2)o1)c1ccc(Cl)cc1	TPT1 inhibitor 163 | caTPT1 confirm 165 | RNase T1 counter 155
Cc1cc(SCC(=O)NC2CC2)nc2ccccc12	none (no result: TPT1 inhibitor)
COC(=O)[C@H]1[C@H]2C[C@@H]3c4[nH]c5cc(OC)ccc5c4CCN3C[C@H]2C[C@@H](OC(=O)/C=C/c2cc(OC)c(OC)c(OC)c2)[C@@H]1OC	TPT1 inhibitor 38.4 | caTPT1 confirm 35.5 | RNase T1 counter 48.0
C[C@@H]1CC2C3C[C@H](F)C4=CC(=O)C=C[C@]4(C)[C@@]3(F)[C@@H](O)C[C@]2(C)[C@@]1(O)C(=O)COC(=O)C(C)(C)C (some centres undefined)	none (no result: CSN deneddyl inh, HNF4A DNA FP, TPT1 inhibitor)
Cn1c(SCC(=O)NCC2CCCO2)nnc1-c1cccc(NC(=O)c2ccccc2F)c1 (centres undefined)	TPT1 inhibitor 31.3 | caTPT1 confirm inactive | RNase T1 counter inactive
C[C@@H]1CN(c2ccc(N3CCN(C(=O)OC(C)(C)C)C[C@@H]3C)cc2C#N)C[C@H](C)O1	none (no result: CSN deneddyl inh, HNF4A DNA FP, TPT1 inhibitor)
C=CCc1c(C)nc(-c2ccccc2)nc1Nc1ccccc1O	TPT1 inhibitor 25 | caTPT1 confirm 40 | RNase T1 counter 52
COP1(=O)CCOCC[C@H](CC(C)C)NC(=O)[C@H](CC(C)C)N1 (some centres undefined)	none (no result: CSN deneddyl inh, HNF4A DNA FP, TPT1 inhibitor)
C/C(=N\Nc1ccc([N+](=O)[O-])cc1)c1ccc(-n2nncc2C)cc1	none
CCOC(=O)c1sc(N)c(C#N)c1COC(=O)CNC(=O)c1ccccc1	CSN deneddyl inh 41, HNF4A DNA FP 74, TPT1 inhibitor 79 | caTPT1 confirm 92 | RNase T1 counter 100
COc1ccc(N=Nc2nc(-c3ccccc3)c(-c3ccccc3)[nH]2)cc1	TPT1 inhibitor 31 | caTPT1 confirm 43 | RNase T1 counter 56
COc1ccc(/C=C2\SC(=S)N(CCCC(=O)Nc3ccccc3C(=O)O)C2=O)cc1OC	TPT1 inhibitor 38.9 | caTPT1 confirm 70.0 | RNase T1 counter 77.1
CCC(C#Cc1ccccc1)NCc1ccc(OC)cc1OC (centres undefined)	none (no result: CSN deneddyl inh, HNF4A DNA FP, TPT1 inhibitor)
C[C@@H]1COc2cc(NCCCN3CCOCC3)ccc2S(=O)(=O)N1	none (no result: CSN deneddyl inh, HNF4A DNA FP, TPT1 inhibitor)
CC(=O)OCC1OC(n2c3c(cc(C#N)c2=S)CCCC3)C(OC(C)=O)C(OC(C)=O)C1OC(C)=O (centres undefined)	none (no result: TPT1 inhibitor)
Cc1ccc(-c2cc(-c3nnc(SCC(=O)Nc4ccc(OCc5ccccc5)cc4)n3N)[nH]n2)cc1	none (no result: CSN deneddyl inh, HNF4A DNA FP, TPT1 inhibitor)
Cc1sc2nc(SCC(=O)NCc3ccco3)n(C)c(=O)c2c1C	none
CCN1C(=O)/C(=C/N(C)c2ccccc2)OC1=S	none
CCOC(=O)C1=CCN(S(=O)(=O)c2ccc(Br)cc2)C1c1cccc(F)c1 (centres undefined)	none (no result: CSN deneddyl inh, HNF4A DNA FP, TPT1 inhibitor)
O=C1/C(=C\c2cc([N+](=O)[O-])ccc2O)SC(=S)N1Cc1ccc(Cl)cc1	TPT1 inhibitor 43.2 | caTPT1 confirm 47.4 | RNase T1 counter 57.1
CCOC(=O)[C@]12CCCCC/C=C\1N(CCc1ccc(Cl)cc1)C(=O)[C@H]2CC(=O)NCc1cccs1	none (no result: CSN deneddyl inh, HNF4A DNA FP, TPT1 inhibitor)
CCN1CCN(c2c(/C=C3\SC(=S)N(Cc4ccco4)C3=O)c(C)c(C#N)c(=O)n2C)CC1	TPT1 inhibitor 161 | caTPT1 confirm 181 | RNase T1 counter 172
COc1ccc2nc(Nc3nc(C)c(CCC(C)C)c(=O)[nH]3)nc(C)c2c1	TPT1 inhibitor 25 | caTPT1 confirm inactive | RNase T1 counter inactive
COc1cccc(-c2nnc(-c3ccc(C(F)(F)F)cc3)o2)c1	none
CCOC(=O)c1sc(Nc2ccc(Br)cc2)nc1C	none
N#C/C(=C\c1cc(O)c(O)c(O)c1)C(N)=O	TPT1 inhibitor 33.2 | caTPT1 confirm 27.1 | RNase T1 counter 35.9
O=S(=O)(NCCc1ccc2c(c1)OCCO2)c1cccs1	TPT1 inhibitor 26.1 | caTPT1 confirm inactive | RNase T1 counter 26.6
CCn1c(NC(=O)c2ccc(F)cc2)c2ccccc2nc1=O	none
Nc1nc(-c2ccccc2)c(-c2ccccc2)n1N	TPT1 inhibitor 50.9 | caTPT1 confirm 29.1 | RNase T1 counter 38.1
